For the experiment, the target named is Metabotropic glutamate receptor 7 (Rattus norvegicus) (UniProt P35400). The experiment in a line: rat mGlu7 allosteric modulation, L-AP4 curve shift, profiling panel, selectivity assay for mGlu5 PAM project, thallium flux, HEK/GIRK cells (AID 588731). The settings on record: L-AP4 CRC shift, at 10 µM; for Emax: measured here: L-AP4 max response with compound. Summed up: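 Test system – HEK cells with GIRK channels expressing rat mGlu7 receptor · Compound dosing – single test compound concentration of 10 µM final · Signal – GIRK thallium flux fluorescence · Timing – dye load 45 min, 37 °C, agonist at 142 s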

Activity calls are given as the source filed them.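 Rule for the calls: active = compounds shifting agonist potency at least twofold either way, or pushing peak agonist response below 75% or above 125%; inactive = the rest.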

Sequence of Metabotropic glutamate receptor 7 (Rattus norvegicus) (P35400 whole entry, looked up): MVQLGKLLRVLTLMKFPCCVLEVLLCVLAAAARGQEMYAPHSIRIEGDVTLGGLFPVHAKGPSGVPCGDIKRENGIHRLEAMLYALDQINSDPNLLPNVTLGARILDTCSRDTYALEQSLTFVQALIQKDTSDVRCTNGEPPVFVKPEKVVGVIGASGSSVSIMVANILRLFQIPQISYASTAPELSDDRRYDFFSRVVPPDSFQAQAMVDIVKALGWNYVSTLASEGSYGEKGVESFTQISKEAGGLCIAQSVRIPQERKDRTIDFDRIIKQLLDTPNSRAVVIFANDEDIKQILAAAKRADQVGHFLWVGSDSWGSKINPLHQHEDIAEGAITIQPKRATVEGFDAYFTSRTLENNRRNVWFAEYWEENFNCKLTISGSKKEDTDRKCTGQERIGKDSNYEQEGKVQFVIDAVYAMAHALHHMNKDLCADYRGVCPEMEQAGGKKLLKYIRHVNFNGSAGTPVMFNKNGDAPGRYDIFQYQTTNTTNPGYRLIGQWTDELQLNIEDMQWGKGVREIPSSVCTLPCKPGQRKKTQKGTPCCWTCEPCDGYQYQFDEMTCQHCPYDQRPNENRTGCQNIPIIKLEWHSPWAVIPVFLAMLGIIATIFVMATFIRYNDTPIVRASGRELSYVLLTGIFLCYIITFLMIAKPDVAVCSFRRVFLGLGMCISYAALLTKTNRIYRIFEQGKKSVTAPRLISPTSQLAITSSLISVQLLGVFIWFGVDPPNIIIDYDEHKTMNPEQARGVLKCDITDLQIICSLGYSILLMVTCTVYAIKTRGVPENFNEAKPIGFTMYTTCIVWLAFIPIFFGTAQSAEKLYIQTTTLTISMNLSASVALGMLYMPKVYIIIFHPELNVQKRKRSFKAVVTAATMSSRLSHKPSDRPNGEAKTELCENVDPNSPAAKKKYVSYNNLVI

As for `CC1(NC(=O)c2ccc(C#Cc3cccc(F)c3)cn2)COC1`, the fold shift was 0.77 (inactive) and the Emax was determined as 92.3%.
On the same counts, the results for `C[C@@H](NC(=O)c1ccc(C#Cc2cccc(F)c2)cn1)C(C)(C)O` are 1.04 (inactive) and 92%.

As usually defined, the Emax is the size of the effect at its maximum, as opposed to the concentration needed.

Values taken from PubChem BioAssay AID588731 (Vanderbilt Specialized Chemistry Center, 2011).
